bCat nuc transl: alters nuclear translocation of beta-catenin in HeLa cells; nuclear translocation activity, % at 5 µM; immunofluorescence imaging; 190,000 tested, 0.3% active; AID 1665;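 active means nuclear translocation activity above 50% at 5 µM, with a well cell count of 50 or more; inconclusive means wells under 50 cells across six images, flagged as toxic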;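 further: per-cell ratio of nuclear to cytoplasmic median beta-catenin stain intensity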
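Read-out: Nuclear/cytoplasmic beta-catenin signal ratio, % activation | Assay system: Human HeLa cell line | Times: 24 h compound exposure at 37°C, 5% CO2 | Signal: Fluorescence imaging of beta-catenin antibody stain plus DAPI | Dosing: 5 µM primary, 0.02–20 µM confirmation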
Ba/F3 V617F tox: loss of viability in JAK2V617F-driven Ba/F3 cells; inhibition, % at 5.6 µM; Ba/F3 EpoR-JAK2V617F viability, ATP luminescence; AID 1446; 220,000 tested, 1.1% active;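 active means inhibition above the campaign mean plus 3 SD over all tested compounds, cut at about 24% in these data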;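 further: cytokine-independent growth of Ba/F3 cells driven by EpoR plus mutant JAK2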
KLF5 inhibitor: inhibitors of KLF5 expression; DLD-1 KLF5 promoter-luciferase reporter, luminescence; inhibition, % at 5 µM; 290,000 tested, 0.23% active;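 active means inhibition above a per-plate limit of that plate's mean compound inhibition plus 3 SD, cut at about 60% in these data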;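 further: higher means less KLF5 promoter-driven luciferase light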
BaF3 parental: counter-screen for JAK2V617F inhibitors: parental Ba/F3 viability inhibitors | CellTiter-Glo ATP luminescence | inhibition, % at 5.6 µM | 220,000 tested, 1.1% active | AID 1486;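 active means inhibition above a per-campaign cutoff, the mean inhibition of all tested compounds plus 3 SD, cut at about 27% in these data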
MT stabilizer: microtubule stabilizers in HeLa cells | HeLa tubulin immunostaining HCS, 24 h; share of cells brighter than vehicle mean+2SD | % tubulin-high responders, % at 10 µM | 200,000 tested, 0.83% active;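 active means plate Z-score above 3 for both tubulin-high and condensed-nucleus cell shares, with cell loss under 80%, at 10 µM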;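 further: anti alpha tubulin signal scored within the nucleus-defined area of each cell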
IEC-6 tox: IEC-6 cytotoxicity, counter-screen for KLF5 inhibitors; luminescence viability; inhibition, % at 5 µM; 290,000 tested, 0.78% active; in the data active means inhibition above about 22%
Each line names hits and unclear results; the compound was inactive in the other large screens; ! = not confirmed by another sample. Rows were chosen to be rich in hits. Some 2.1% of all compounds tested hit in one or more screens of this group.

O=c1[nH]c(O)c(C=Nc2cccc(F)c2)c(=O)[nH]1	none (no result: bCat nuc transl, Ba/F3 V617F tox, BaF3 parental, MT stabilizer)
COc1ccc(-n2c(O)c(C(C)=NCCc3c[nH]c4ccccc34)c(=O)[nH]c2=O)cc1	none (no result: MT stabilizer)
CC[n+]1c(/C=C/N(C)c2ccccc2)sc2ccc(Cl)cc21	Ba/F3 V617F tox 80, BaF3 parental 72 (no result: bCat nuc transl)
Cn1cccc1/C=C1/C(=O)NC(=S)N(Cc2ccc(F)cc2)C1=O	bCat nuc transl 54 (no result: MT stabilizer)
CC(C)C(=O)c1cn(Cc2ccccc2C#N)c2ccccc12	none (no result: bCat nuc transl)
Nc1ccccc1C(=O)OCC(=O)Nc1ccc(Br)cc1F	none
O=C1NC(=S)NC(=O)C1=Cc1cccc2cc3ccccc3cc12	bCat nuc transl 58 (no result: MT stabilizer)
CC(=NCc1ccc(F)cc1)c1c(O)n(C)c(=O)n(C)c1=O	Ba/F3 V617F tox 35, BaF3 parental 31
C1=C(c2c[nH]c3ccccc23)CCNC1	none
Cc1cc(C)[n+](C2C3CC4CC(C3)CC2C4)o1 (configuration not stated)	Ba/F3 V617F tox 68, BaF3 parental 66
Cc1cccc(C)c1N1CCN(c2c(C)cccc2C)CC1	none (no result: bCat nuc transl, Ba/F3 V617F tox, BaF3 parental, MT stabilizer)
N=c1c2c(n(Cc3ccc(Cl)cc3Cl)c3c1CCC3)CCCC2	Ba/F3 V617F tox 92, BaF3 parental 70
COC(=O)C1=Nc2ccccc2/C1=C\c1c(O)n(-c2ccc(Br)cc2)c(=O)[nH]c1=O	none
O=c1[nH]sc2cc(F)ccc12	Ba/F3 V617F tox 28
COC(=O)C1(C(=O)O)Cc2cc([N+](=O)[O-])ccc2N2CCCC21 (configuration not stated)	none (no result: bCat nuc transl, Ba/F3 V617F tox, BaF3 parental, MT stabilizer)
O=[N+]([O-])c1cc(Cl)c(O)c(-[n+]2c(-c3ccccc3)cc(-c3ccccc3)cc2-c2ccccc2)c1	none (no result: bCat nuc transl, Ba/F3 V617F tox, BaF3 parental, MT stabilizer)
O=C(NCCCn1ccnc1)C(Cl)(Cl)Cl	none
C[n+]1c(-c2ccccc2)sc2ccccc21	none (no result: bCat nuc transl, Ba/F3 V617F tox, BaF3 parental, MT stabilizer)
CCC(C)N1C(=O)/C(=C/c2ccc3c(c2)CCN3CCCCl)C(=O)NC1=S (configuration not stated)	none
CCCCOCCCN1C(C)=CC(=C2C(=O)NC(=S)NC2=O)C=C1C	none (no result: MT stabilizer)
Cn1nc(-c2ccc(OCC(=O)N3CCN(Cc4ccccc4)CC3)cc2)c2ccccc2c1=O	BaF3 parental 39!
CCC1(OC(=O)CN)C(=O)OCc2c1cc1n(c2=O)Cc2cc3ccccc3nc2-1 (configuration not stated)	Ba/F3 V617F tox 99, KLF5 inhibitor 104, BaF3 parental 96, IEC-6 tox 96 (no result: MT stabilizer)
CC(C(=O)c1c[nH]c2ccccc12)N1CCc2ccccc2C1 (configuration not stated)	Ba/F3 V617F tox 26, BaF3 parental 43
CSc1ncc(Cl)c(C(=O)O)n1	none
O=C(N/N=C/c1c(O)n(Cc2ccc(F)cc2)c(=O)[nH]c1=O)c1ccccc1O	MT stabilizer 14
COc1ccc(-n2cnc3cc(C(=O)N4CCC5(CC4)OCCO5)ccc32)cc1	MT stabilizer 13
C=C(CO)CC1CC(O)[C@]2(C)OC3CC4OC5C[C@]6(C)O[C@]7(C)CCC8OC9C[C@]%10(C)OC%11C(C)=CC(=O)OC%11CC%10OC9C[C@@H](C)C8OC7CC6O[C@]5(C)C/C=C\C4OC3CC2O1 (some centres not stated)	none
C[n+]1c(-c2ccccc2)cc(-c2ccc(Cl)cc2)cc1-c1ccccc1	Ba/F3 V617F tox 46, BaF3 parental 30
CC(C)(C)C(=O)Nc1ccc(S(=O)(=O)N2CC3CC(C2)c2cccc(=O)n2C3)cc1 (configuration not stated)	none (no result: bCat nuc transl, Ba/F3 V617F tox, BaF3 parental, MT stabilizer)
COc1ccccc1CCNC1CCC(C)CC1 (configuration not stated)	none
Cn1cccc1/C=C1/C(=O)NC(=O)N(Cc2ccccc2)C1=O	bCat nuc transl 64
COc1ccc(C(=O)C(Cc2ccccc2)N(C)C)cc1 (configuration not stated)	Ba/F3 V617F tox 35, BaF3 parental 36
O=c1cccc2n1C[C@@H]1C[C@@H]2CN(CC(O)c2ccc([N+](=O)[O-])cc2)C1 (some centres not stated)	none (no result: bCat nuc transl, Ba/F3 V617F tox, BaF3 parental, MT stabilizer)
NC(=S)c1cn(C2OC(CO)C(O)C2O)c2ncnc(N)c12 (configuration not stated)	bCat nuc transl inconclusive, Ba/F3 V617F tox 99, KLF5 inhibitor 110, BaF3 parental 104, IEC-6 tox 100 (no result: MT stabilizer)
COc1cc(CNCCc2ccc3c(c2)OCO3)cc(OC)c1OC	none
Cc1cc(OCC(=O)N2CCCN(C)CC2)ccc1Cl	none (no result: bCat nuc transl, Ba/F3 V617F tox, BaF3 parental, MT stabilizer)
Cc1ccc(-n2c(O)c(C=NCCC3=CCCCC3)c(=O)[nH]c2=O)cc1	none
O=C1NC(=O)C(CCc2ccncc2)(CCc2ccccn2)C(=O)N1c1ccc(Br)cc1 (configuration not stated)	MT stabilizer 17
CCCCn1c(O)c(C(C)=NC(C)c2ccccc2)c(=O)[nH]c1=O (configuration not stated)	none
O=c1[nH]c(=O)n(-c2ccccc2)c(O)c1/C=C1/C(c2ccccc2)=Nc2ccccc21	bCat nuc transl 80, Ba/F3 V617F tox 80, BaF3 parental 68, MT stabilizer 31, IEC-6 tox 55
CCN(CC)C1=NC(=[N+](CC)CC)c2ccccc21	Ba/F3 V617F tox 80, BaF3 parental 66
C[C@H]1O[C@@H](O[C@H]2[C@@H](O)C[C@H](O[C@H]3[C@@H](O)C[C@H](O[C@H]4CC[C@@]5(C)[C@H](CC[C@@H]6[C@@H]5CC[C@]5(C)[C@@H](C7=CC(=O)OC7)CC[C@]65O)C4)O[C@@H]3C)O[C@@H]2C)C[C@H](O)[C@@H]1O	KLF5 inhibitor 100
O=C(c1cc2c(s1)-c1ccccc1OC2)N1CCC2(CC1)OCCO2	MT stabilizer 54
CCCCn1c(O)c(C(CC)=Nc2ccc(OC)cc2OC)c(=O)[nH]c1=O	MT stabilizer 29
Cn1cccc1/C=C1\C(=O)NC(=O)N(Cc2ccccc2)C1=O	bCat nuc transl 74 (no result: MT stabilizer)
O=C(Cc1cc(=O)[nH]c(=O)[nH]1)N1CCN(CCO)CC1	none
O=C1CN=C(c2cccs2)c2c(sc3c2CCCC3)N1	MT stabilizer 54
CC(=O)OC(C)(C)/C=C/C(=O)[C@](C)(O)[C@H]1[C@H](O)C[C@@]2(C)[C@@H]3CC=C4[C@H](C[C@H](O)C(=O)C4(C)C)[C@]3(C)C(=O)C[C@]12C	Ba/F3 V617F tox 101, KLF5 inhibitor 83, BaF3 parental 88, MT stabilizer 40, IEC-6 tox 98 (no result: bCat nuc transl)
Cc1ccc(NP(=O)(Oc2ccccc2F)Oc2ccccc2F)cc1	BaF3 parental 66
C=CCN1C(=O)NC(=O)/C(=C/c2ccc(N(C)C)c(Br)c2)C1=O	none
CC(C)CCCn1c(O)c(/C=C2/C=CC=N2)c(=O)[nH]c1=O	MT stabilizer 31
COc1ccccc1-n1c(/C=C/c2ccccn2)nc2ccccc2c1=O	none (no result: bCat nuc transl, Ba/F3 V617F tox, BaF3 parental, MT stabilizer)
CC12CC[C@H]3[C@@H](CCC4(O)C[C@H](O)CCC34/C=N/NC(=O)c3ccccc3Cl)C1(O)CCC2C1=CC(=O)OC1 (some centres not stated)	none (no result: MT stabilizer)
Cn1cc(C(=O)N2CCOCC2)c2ccccc21	none
CC(C)N1CC=C(c2c[nH]c3ccccc23)CC1	Ba/F3 V617F tox 87, BaF3 parental 65
Cn1cccc1/C=C1/C(=O)NC(=O)N(Cc2ccc(F)cc2)C1=O	none (no result: MT stabilizer)
